# Bioassay records as filed in PubChem.
# In the library only some 3.7% were active in any assay of this set; here they are far more common.
# Kir21 inh: Kir2.1 (mouse) channel inhibition; AID 1672; 310,000 tested, 0.85% active; HEK293-Kir2.1, FluxOR thallium flux fluorescence; stronger effect = lower value; B-score at 10 µM;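 active = fluorescence ratio B-score at or below minus 3 SD of library scores, with starting-brightness B-score within 2 SD, cut at about -4.2 in these data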;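 also: channel flux triggered by added potassium and thallium sulfate stimulus; B-score of peak minus minimum fluorescence over baseline after thallium stimulus; more negative B-score means stronger Kir2.1 block with less thallium influx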
# Target sequence (P35561 whole entry, looked up): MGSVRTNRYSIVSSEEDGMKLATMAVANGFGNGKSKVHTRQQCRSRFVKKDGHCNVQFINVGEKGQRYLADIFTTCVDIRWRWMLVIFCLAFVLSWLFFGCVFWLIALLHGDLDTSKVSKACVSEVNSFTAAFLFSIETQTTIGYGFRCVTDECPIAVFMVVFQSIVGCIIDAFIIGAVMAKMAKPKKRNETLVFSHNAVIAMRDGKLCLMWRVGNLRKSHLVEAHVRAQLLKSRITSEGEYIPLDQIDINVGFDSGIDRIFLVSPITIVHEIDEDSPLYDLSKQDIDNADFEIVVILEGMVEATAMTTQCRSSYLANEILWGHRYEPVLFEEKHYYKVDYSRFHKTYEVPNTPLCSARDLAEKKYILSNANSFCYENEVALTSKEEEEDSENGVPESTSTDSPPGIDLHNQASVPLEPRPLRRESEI
# KCNK9 inh: blocks the human KCNK9 two-pore domain potassium channel | AID 488922 | 310,000 tested, 1.2% active | B-score at 10 µM | Q9NPC2 | HEK293 KCNK9, FluxOR thallium flux fluorescence; stronger effect = lower value;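 active = ratio B-score over 3 SD below the library mean, with starting fluorescence within 5 SD of its mean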;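 also: negative B-score means less thallium flux so channel inhibition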
# KCNK3 inh: human KCNK3 channel inhibition, primary screen; O14649; CHO-KCNK3 thallium flux, FluxOR fluorescence; stronger effect = lower value; B-score at 10 µM; 340,000 tested, 0.84% active; AID 602410;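 active = B-score under library mean minus 4 SD, starting fluorescence ratio at most library mean plus 5 SD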;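 also: more negative B-score means stronger inhibition of thallium flux through KCNK3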
# KCNQ1 inh: blocks the human KCNQ1 potassium channel. P51787. B-score at 10 µM. 310,000 tested, 1.3% active. AID 2642. CHO-K1 KCNQ1, FluxOR thallium flux fluorescence; stronger effect = higher value;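 active = compounds whose thallium flux B-score, printed positive for inhibition, exceeds three library SD while starting fluorescence stays within three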;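 also: channel opened by potassium depolarization with thallium stimulus after 20 min compound exposure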
# hERG protect: hERG (human) protection from proarrhythmic block | activation (rescue from dofetilide block), less the hit threshold, % at 10 µM | 310,000 tested, 0.51% active | CHO-hERG, FluxOR thallium flux, dofetilide IC70 present;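 active = activation above the mean of controls blocked by dofetilide plus 5 SD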;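 also: thallium influx through hERG after potassium depolarization seen as dye fluorescence rise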
# KCNQ1 pot: potentiates or activates the human KCNQ1 potassium channel | P51787 | CHO-K1 KCNQ1, thallium flux FluxOR fluorescence; stronger effect = higher value | B-score at 10 µM | 310,000 tested, 0.35% active;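 active = fluorescence ratio B-score, a plate-corrected score, at least three library SD, with initial intensity B-score within 5 SD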
#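 Test system: CHO-K1 cells stably expressing KCNQ1 / Medium: assay buffer / Also added: depolarizing K+/Tl+ stimulus, K2SO4 and Tl2SO4 each 12.5 mM in 5x stock / Incubation: 90 min dye loading and 20 min compound exposure, both at room temperature / Signal: thallium influx via FluxOR fluorescence, kinetic imaging / Evaluation: B score of baseline-normalized fluorescence ratio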
# Hits are given with their value; n = inactive; x = no result given.
SMILES,Kir21 inh,KCNK9 inh,KCNK3 inh,KCNQ1 inh,hERG protect,KCNQ1 pot
Cc1cc(C)c(OCCCCN2CCC(C)CC2)c(Br)c1,-5.5,n,n,n,n,n
Cc1ccc(S(=O)(=O)n2cnc(C)c2)cc1,n,n,n,n,n,n
CCN(CC)S(=O)(=O)c1ccc(N2CCOCC2)c(NC(=O)c2ccc3c(c2)OCCO3)c1,n,n,n,n,n,n
O=NN(CCc1ccncc1)c1ccc(OCc2ccccc2)cc1,n,n,-9.09,10,n,n
Cc1nn(C(=O)CNC(=O)c2ccccc2)c(C)c1C,n,n,n,n,8.0,n
CC(=O)c1ccc([N+](=O)[O-])c(CS(=O)(=O)c2ccccc2)c1,n,n,n,n,n,n
COc1ccc(C(CCNCc2ccccc2)c2ccc(F)cc2)cc1 (configuration not stated),-12,n,n,n,n,n
N#CC(c1cccc(Cl)c1)c1ccc2c(C(F)(F)F)cc(C(F)(F)F)nc2n1 (configuration not stated),n,n,n,n,n,76
CCn1c2ccccc2c2cc(NC(=O)COc3ccccc3)ccc21,n,n,n,n,5.4,n
O=[N+]([O-])c1ccc(N2CCC(=NOCc3ccc(Cl)cc3)CC2)cc1,n,n,n,6,n,n
COc1ccccc1N(C(=O)c1csnn1)C(C(=O)NC1CCCC1)c1ccccc1 (configuration not stated),n,n,n,n,n,n
CC(Nc1nc(-c2ccccc2F)nc2ccccc12)c1ccccc1 (configuration not stated),n,-7.5,n,n,n,n
COC(=O)c1cccc(CSc2nnc(-c3ccco3)n2-c2ccccc2)c1,-6.8,n,n,n,n,n
COc1ccc(/C=C/C(=O)N2c3ccccc3Sc3ccc(C(F)(F)F)cc32)cc1,n,-7.3,n,n,n,n
CCCCN(CCCC)C(=S)NC(=O)c1ccccc1Cl,n,n,n,n,65,57
COc1ccc([N+](=O)[O-])cc1Nc1c2ccccc2nc2ccccc12,n,n,n,8,n,n
COC(=O)c1nnn(-c2cc(Cl)cc(Cl)c2)c1C(=O)OC,n,n,n,n,n,n
O=C(NCCCN1CCc2ccccc2C1)Nc1ccc(Cl)cc1,-4.7,n,n,n,n,n
COc1ccc(C(C(=O)NC2CCCCC2)N(C(=O)c2snc(C(N)=O)c2N)c2ccc(OC)cc2OC)cc1 (configuration not stated),n,n,n,n,n,n
Fc1cccc(Cl)c1CNCc1cccnc1,n,n,n,n,n,n
COc1cc(/C=C2/C(=N)N3C(=NC2=O)SN=C3S(C)(=O)=O)ccc1OC(=O)c1ccco1,n,n,n,n,n,n
CCCCN1C(=O)/C(=C/C=C2\N(C)c3ccccc3C2(C)C)SC1=S,n,n,x,11,n,n
CN1CCN(CC(O)COC(c2ccccc2)c2ccccc2)CC1 (configuration not stated),n,n,n,n,n,n
COc1ccccc1OCC(=O)NC1CCCc2ccccc21 (configuration not stated),-4.9,n,n,n,n,n
O=C(CSc1ncn[nH]1)NCCC(c1ccccc1)c1ccccc1,-5.2,n,n,n,n,n
SMILES,Kir21 inh,KCNK9 inh,KCNK3 inh,KCNQ1 inh,hERG protect,KCNQ1 pot
C/C(=N\NC(N)=S)C1C2C3CC4C5CC(C42)C1C53 (configuration not stated),-6,n,n,n,n,n
O=C(Cn1cccc1C(=O)c1ccccc1)NCCC1=CCCCC1,-6.8,n,n,n,n,n
CC(Oc1cccc(Cl)c1)C(=O)Nc1cc(S(=O)(=O)N2CCOCC2)ccc1N1CCCCC1 (configuration not stated),n,n,n,7,n,n
CC(C)(C)C(=O)Nc1cccc(OC(F)(F)C(F)Cl)c1 (configuration not stated),n,-6.95,n,n,n,n
CC1CN(C(=O)COC(=O)c2ccccc2O)CC(C)O1 (configuration not stated),n,n,n,n,n,n
CCC[C@@H]1CCCO[C@@](C(=O)NCc2ccc(S(C)(=O)=O)cc2)(C(F)(F)F)C1,n,n,n,n,n,n
CC1(C)[C@@H](O)CC[C@]2(C)C3C(O)C=C4[C@H]5C[C@@](C)(C(=O)O)CC[C@]5(C)CC[C@]4(C)[C@]3(C)CC[C@@H]12 (some centres not stated),n,n,x,n,n,13
CC(C)Oc1cccc(C(=O)NC(=S)Nc2ccccc2)c1,n,n,n,n,n,n
CCN(CC(=O)Nc1c(F)cccc1F)C(=O)c1ccc(C(F)(F)F)cc1,n,-7.89,n,n,n,n
O=C(COC(=O)CNS(=O)(=O)c1ccc(Br)cc1Cl)NCCc1ccccc1,n,n,n,n,n,n
Cc1cccc(-c2noc(CN(C(=O)c3ccc(Br)o3)C(C)C)n2)c1,n,n,n,n,n,n
NC(=O)c1cnn(-c2ccc3ccccc3c2)c1N,n,n,n,n,n,n
CCOC(=O)N1CCN(C(=S)NC(=O)c2ccc(F)c(F)c2)CC1,n,n,n,n,n,n
CC(C)(C)c1ccccc1OCC(=O)Nc1ccccc1C(=O)NCc1cccnc1,-6,n,n,n,n,n
COc1cc(C)ccc1OCCOCCOc1ccc(C)cc1[N+](=O)[O-],n,n,n,n,n,n
COCCN1C(=S)N[C@@H](c2cccc(F)c2)C(C(=O)OC)=C1C,-6.8,n,x,n,n,n
COc1cc(/C=C2\SC(c3ccccc3)=NC2=O)cc(Cl)c1O,n,n,-10.4,n,n,n
CN(C(=S)NC(=O)c1ccccc1)C1CCCCC1,n,n,n,n,15,11
COc1ccccc1C(=O)NNC(=O)C(=O)Nc1ccc(C)cc1,n,n,n,n,47,n
COc1ccc(C(=O)NCCc2ccccc2)cc1OC,n,n,n,n,n,n
Cc1cc(C)cc(NC(=O)C2CCN(C(=O)c3cccs3)CC2)c1,n,n,n,n,n,n
O=C(COC(=O)C1=NN(c2ccccc2)C(=O)CC1)NCc1ccccc1Cl,x,x,n,x,x,x
Cc1cc([N+](=O)[O-])nn1CCCC(=O)Nc1cc(Oc2ccc(F)cc2)cc([N+](=O)[O-])c1,n,n,n,n,n,n
CC(=O)N/C(=C/c1ccc2c(c1)OCO2)C(=O)Nc1ccccc1,n,n,n,n,n,n
CCn1c(SCC(=O)N(C)c2c(N)n(Cc3ccccc3)c(=O)[nH]c2=O)nc2ccccc21,n,n,n,n,n,n
Cc1nc2ccccc2c2oc(C(=O)Nc3ccc(C(C)C)cc3)cc12,n,n,n,9,n,n
